Measured values from ChEMBL document CHEMBL4706607, “Anti-tubercular profile of new selenium-menadione conjugates against Mycobacterium tuberculosis H37Rv (ATCC 27294) strain and multidrug-resistant clinical isolates” (Eur J Med Chem, 2021).
In brackets after ≈: the same amount, converted by molar mass.

Columns and labels:
[1] = test system: Mycobacterium tuberculosis; assay: Antimycobacterial activity against Mycobacterium tuberculosis H37Rv ATCC 27294 assessed as reduction in bacterial growth by resazurin reduction microplate assay; assay type: functional
Summary of the method: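 REMA in Middlebrook 7H9 broth with 10% ADC. Compounds dissolved at 1 mg/mL in DMSO and diluted to 50 μg/mL in broth containing 5% DMSO. Ten-point two-fold dilutions gave 25.0 to 0.05 μg/mL. Growth and sterility controls on each plate. MIC was the lowest concentration preventing the blue-to-pink change.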

[2] = Cytotoxicity against African green monkey Vero cells assessed as reduction in cell viability incubated for 24 hrs by MTT assay; assay type: cell-based; conditions: chlorocebus sabaeus
Summary of the method: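 Vero cells kept in DMEM with 4.5 mg/mL glucose and 10% inactivated FBS at 37 °C, 5% CO2. Seeded at 30,000 cells/well and grown 24 h, then exposed to 5, 10, 25 and 50 μM for 24 h. Control was medium with 1% DMSO. MTT 0.5 mg/mL in HBSS for 3 h; formazan dissolved in DMSO and read at 570–690 nm. CC50 taken from survival relative to untreated cells.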

[3] = Selectivity index, ratio of CC50 for African green monkey Vero cells to MIC for Mycobacterium tuberculosis H37Rv ATCC 27294; assay type: toxicity; conditions: read-out: Selectivity Index
[4] = Selectivity index, ratio of CC50 for African green monkey Vero cells to MIC for Mycobacterium tuberculosis CDCT-16; assay type: toxicity; conditions: read-out: Selectivity Index
[5] = Selectivity index, ratio of CC50 for African green monkey Vero cells to MIC for Mycobacterium tuberculosis CDCT-27; assay type: toxicity; conditions: read-out: Selectivity Index

`COc1ccc(C(=O)[Se]CC2=C(C)C(=O)c3ccccc3C2=O)cc1` showed an MIC [1] of over 10 µM.

With `CCc1ccc(C(=O)[Se]CC2=C(C)C(=O)c3ccccc3C2=O)cc1` the MIC [1] was over 10 µM.

Compound `CC1=C(C[Se]C(=O)c2ccccc2)C(=O)c2ccccc2C1=O` has an MIC [1] of 2.1 µM (≈ 0.775 µg/mL), a CC50 at 24 h [2] of over 50 µM and a selectivity ratio [3] of over 23.8. The selectivity ratio [4] was over 62.5 and the selectivity ratio [5] was over 62.5.

Work on `CC1=C(C[Se]C(=O)c2ccc(C)cc2)C(=O)c2ccccc2C1=O` yielded an MIC [1] of over 10 µM.

`CCCCC(=O)[Se]CC1=C(C)C(=O)c2ccccc2C1=O` gave an MIC [1] of over 10 µM.

Work on `CC1=C(C[Se]C(=O)c2ccc(Cl)cc2)C(=O)c2ccccc2C1=O` yielded an MIC [1] of over 10 µM.

Work on `CCCC(C)C(=O)[Se]CC1=C(C)C(=O)c2ccccc2C1=O` (centres undefined) yielded an MIC [1] of over 10 µM.

For `NNC(=O)c1ccncc1` [ISONIAZID], the MIC [1] was 2.2 µM (≈ 0.302 µg/mL), the CC50 at 24 h [2] was over 50 µM and the selectivity ratio [3] was over 22.7.

In the case of `CC1=C(C[Se]C(=O)c2ccc(F)cc2)C(=O)c2ccccc2C1=O`, the MIC [1] is reported as 8 µM (≈ 3.1 µg/mL), the CC50 at 24 h [2] is reported as over 50 µM and the selectivity ratio [3] is reported as over 6.2. The selectivity ratio [4] was over 62.5 and the selectivity ratio [5] was over 16.1.

Compound `CC1=C(C[Se]C(=O)c2ccccc2C)C(=O)c2ccccc2C1=O` has an MIC [1] of 8.1 µM (≈ 3.1 µg/mL), a CC50 at 24 h [2] of 7.7 µM and a selectivity ratio [3] of 0.9. It also gave a selectivity ratio [4] of 2.5 and a selectivity ratio [5] of 2.5.
